In ChEMBL document CHEMBL1123109, “Alkyl esters of 3-adenin-9-yl-2-hydroxypropanoic acid: a new class of broad-spectrum antiviral agents” (1985):
≈ marks a conversion by molar mass, not a printed value.

Columns and labels:
Assay type in all cases: functional
HK [1] = experiment: Minimum inhibitory concentration which is required to reduce virus-induced cytopathogenicity by 50% against Vesicular stomatitis virus in human kidney (HK) cells
How it was run: (§1)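 Vesicular stomatitis virus was inoculated at 100 CCID50 (100× the dose infecting 50% of cells) in each cell type: human embryonic skin-muscle fibroblasts, LR-strain trisomy-21 fibroblasts, HEp-2, CV-1, BS-C-1, Balb/3T3, RK13, human kidney, HeLa and Vero. CPE was read at 1–2 days in every cell type, once complete in untreated infected controls. The MIC is the concentration giving a 50% reduction in cytopathogenicity.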

[2] = tested on: Vesicular stomatitis virus; experiment: Inhibition of Vesicular stomatitis virus induced cytopathicity in BALB/3T3 cells.; conditions: in Mus musculus; how it was run: as §1
Oryctolagus cuniculus [3] = species: Oryctolagus cuniculus; experiment: Inhibitory effects on DNA, RNA, and Protein synthesis in rabbit kidney cells was evaluated for incorporation of [methyl-3H]dThd]; conditions: read-out: ID50 (the source's name)
Poliovirus 1 = experiment: Inhibition of polio virus 1 induced cytopathicity in HeLa cells.; conditions: Enterovirus C
Measles morbillivirus = experiment: Inhibition of Measles virus induced cytopathicity in vero cells.
[4] = tested on: Vesicular stomatitis virus; experiment: Inhibition of Vesicular stomatitis virus induced cytopathicity in Vero cells.; how it was run: as §1
Oryctolagus cuniculus [5] = species: Oryctolagus cuniculus; experiment: Inhibitory effects on DNA, RNA, and Protein synthesis in rabbit kidney cells was evaluated for incorporation of [5-3H]-Urd; conditions: read-out: ID50 (the source's name)
Human alphaherpesvirus 1 = experiment: Inhibition of HSV-1 induced cytopathicity in PRK cells.
[6] = tested on: Vesicular stomatitis virus; experiment: Inhibition of Vesicular stomatitis virus induced cytopathicity in PRK cells.
[7] = tested on: Mammalian orthoreovirus 1; experiment: Inhibition of Reo virus-1 induced cytopathicity in vero cells.
[8] = tested on: Vesicular stomatitis virus; experiment: Inhibition of Vesicular stomatitis virus induced cytopathicity in HeLa cells.; how it was run: as §1
[9] = tested on: Vesicular stomatitis virus; experiment: Inhibition of Vesicular stomatitis virus induced cytopathicity in BS-C-1 cells.; how it was run: as §1
Vero = experiment: Cytotoxic concentration against Vero cells.; conditions: Chlorocebus sabaeus
How it was run: (§2)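 Uninfected cells were incubated with compound for the same duration as the matching antiviral assay. The minimum cytotoxic concentration is the lowest one causing a microscopically detectable change in normal cell morphology.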

HeLa = experiment: Cytotoxic concentration against HeLa cells.; conditions: Homo sapiens; how it was run: as §2
PRK = experiment: Cytotoxic concentration against PRK cells.; conditions: Oryctolagus cuniculus; how it was run: as §2
Vaccinia virus = experiment: Inhibition of Vaccinia virus induced cytopathicity in PRK cells.; conditions: Orthopoxvirus vaccinia
[10] = tested on: Vesicular stomatitis virus; experiment: Inhibition of Vesicular stomatitis virus induced cytopathicity in E6SM cells.; how it was run: as §1
Coxsackievirus B4 = experiment: Inhibition of Coxsackie B4 virus induced cytopathicity in HeLa cells.; conditions: Enterovirus B
[11] = tested on: Vesicular stomatitis virus; experiment: Inhibition of Vesicular stomatitis virus induced cytopathicity in HEp-2 cells.; how it was run: as §1
Oryctolagus cuniculus [12] = species: Oryctolagus cuniculus; experiment: Inhibitory effects on DNA, RNA, and Protein synthesis in rabbit kidney cells was evaluated for incorporation of [4,5-3H]leucine; conditions: read-out: ID50 (the source's name)
Human respirovirus 3 = experiment: Inhibition of parainfluenza virus-3 induced cytopathicity in vero cells.
Sindbis virus = experiment: Inhibition of Sindbis virus induced cytopathicity in vero cells.
[13] = tested on: Vesicular stomatitis virus; experiment: Inhibition of Vesicular stomatitis virus induced cytopathicity in RK13 cells.; how it was run: as §1
HK [14] = experiment: Minimum inhibitory concentration which is required to reduce virus-induced cytopathogenicity by 50% against Vesicular stomatitis virus in human kidney,; how it was run: as §1
[15] = tested on: Vesicular stomatitis virus; experiment: Inhibition of Vesicular stomatitis virus induced cytopathicity in CV-1 cells.; how it was run: as §1
[16] = tested on: Vesicular stomatitis virus; experiment: Inhibition of Vesicular stomatitis virus induced cytopathicity in T-21 cells.; how it was run: as §1
HK [17] = experiment: Minimum inhibitory concentration which is required to reduce virus-induced cytopathogenicity by 50% against Vesicular stomatitis virus in human kidney; how it was run: as §1

COC(=O)C(O)Cn1cnc2c(N)ncnc21 (stereo not given)
MIC (HK [1]): > 400 µg/mL
MIC [2]: 300 µg/mL (≈ 1260 µM)
IC50 (Oryctolagus cuniculus [3]): > 400 µg/mL
MIC (Poliovirus 1): > 400 µg/mL
MIC (Measles morbillivirus): 40 µg/mL (≈ 169 µM)
MIC [4]: > 400 µg/mL
IC50 (Oryctolagus cuniculus [5]): 350 µg/mL (≈ 1480 µM)
MIC (Human alphaherpesvirus 1): > 400 µg/mL
MIC [6]: 3 µg/mL (≈ 12.6 µM)
MIC [7]: 200 µg/mL (≈ 843 µM)
MIC [8]: 70 µg/mL (≈ 295 µM)
MIC [9]: 150 µg/mL (≈ 632 µM)
MCC (Vero): > 400 µg/mL
MCC (HeLa): > 400 µg/mL
MCC (PRK): > 400 µg/mL
MIC (Vaccinia virus): 7 µg/mL (≈ 29.5 µM)
MIC [10]: 30 µg/mL (≈ 126 µM)
MIC (Coxsackievirus B4): > 400 µg/mL
MIC [11]: 3 µg/mL (≈ 12.6 µM)
IC50 (Oryctolagus cuniculus [12]): > 400 µg/mL
MIC (Human respirovirus 3): 20 µg/mL (≈ 84.3 µM)
MIC (Sindbis virus): > 400 µg/mL
MIC [13]: 1 µg/mL (≈ 4.22 µM)

CCCCOC(=O)C(O)Cn1cnc2c(N)ncnc21 (stereo not given)
MIC [2]: 200 µg/mL (≈ 716 µM)
IC50 (Oryctolagus cuniculus [3]): > 253 µg/mL
MIC (Poliovirus 1): > 400 µg/mL
MIC (Measles morbillivirus): 25 µg/mL (≈ 89.5 µM)
MIC (HK [14]): 50 µg/mL (≈ 179 µM)
MIC [4]: 30 µg/mL (≈ 107 µM)
IC50 (Oryctolagus cuniculus [5]): 102 µg/mL (≈ 365 µM)
MIC (Human alphaherpesvirus 1): > 200 µg/mL
MIC [6]: 3 µg/mL (≈ 10.7 µM)
MIC [7]: 150 µg/mL (≈ 537 µM)
MIC [8]: 15 µg/mL (≈ 53.7 µM)
MIC [9]: 150 µg/mL (≈ 537 µM)
MCC (Vero): 200 µg/mL
MCC (HeLa): 400 µg/mL
MIC [15]: 300 µg/mL (≈ 1070 µM)
MCC (PRK): 200 µg/mL
MIC (Vaccinia virus): 3 µg/mL (≈ 10.7 µM)
MIC [10]: 7 µg/mL (≈ 25.1 µM)
MIC (Coxsackievirus B4): > 400 µg/mL
MIC [11]: 2 µg/mL (≈ 7.16 µM)
IC50 (Oryctolagus cuniculus [12]): > 381 µg/mL
MIC (Human respirovirus 3): 70 µg/mL (≈ 251 µM)
MIC [16]: 2 µg/mL (≈ 7.16 µM)
MIC (Sindbis virus): 150 µg/mL (≈ 537 µM)
MIC [13]: 100 µg/mL (≈ 358 µM)

CCCCCCCCOC(=O)C(O)Cn1cnc2c(N)ncnc21 (stereo not given)
MIC [2]: 100 µg/mL (≈ 298 µM)
MIC (Poliovirus 1): > 100 µg/mL
MIC (Measles morbillivirus): 70 µg/mL (≈ 209 µM)
MIC [4]: 100 µg/mL (≈ 298 µM)
MIC (HK [17]): 15 µg/mL (≈ 44.7 µM)
MIC (Human alphaherpesvirus 1): > 100 µg/mL
MIC [6]: 7 µg/mL (≈ 20.9 µM)
MIC [7]: 7 µg/mL (≈ 20.9 µM)
MIC [8]: 1 µg/mL (≈ 2.98 µM)
MIC [9]: > 100 µg/mL
MCC (Vero): 200 µg/mL
MCC (HeLa): 100 µg/mL
MIC [15]: > 100 µg/mL
MCC (PRK): 100 µg/mL
MIC (Vaccinia virus): 7 µg/mL (≈ 20.9 µM)
MIC [10]: 7 µg/mL (≈ 20.9 µM)
MIC (Coxsackievirus B4): > 100 µg/mL
MIC [11]: 2 µg/mL (≈ 5.96 µM)
MIC (Human respirovirus 3): 15 µg/mL (≈ 44.7 µM)
MIC [16]: 0.5 µg/mL (≈ 1.49 µM)
MIC (Sindbis virus): 30 µg/mL (≈ 89.4 µM)
MIC [13]: 30 µg/mL (≈ 89.4 µM)
